# Measured values as given in paper PMC10824272 (Biomedicine & pharmacotherapy = Biomedecine & …, 2023).
# Entries after “also recorded” stand apart in the source; their conditions may differ.
# Legend:
# SW480^cld1 cells [1] = experiment: Cell viability; assay type: cell-based, human
# Procedure, shortened: (§1)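 Claudin-1-overexpressing SW480cld1 and SW620 cells grown in RPMI with 10% FBS and exposed for 72 hours to a range of test compound concentrations. Viability measured by PrestoBlue reagent. EC50 calculated from the concentration–viability data.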
# SW620 cells [2] = experiment: Cell viability; assay type: cell-based, human
# Procedure, shortened: as §1
# HCT116 cells [3] = experiment: Cell viability; assay type: cell-based, human; settings: 25 & 50μM
# Procedure, shortened: (§2)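 Cells maintained in RPMI plus 10% FBS. Viability read with PrestoBlue reagent per kit protocol after 72 h exposure to test compound.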
# SW480^cld2 cells = experiment: Cell viability; assay type: cell-based, human; settings: 25 & 50μM
# Procedure, shortened: as §2
# SW480 cells = experiment: Cell viability; assay type: cell-based, human; settings: even at 25μM
# SW480^cld1 cells [4] = experiment: Anoikis-induced apoptosis assay; assay type: cell-based
# Procedure, shortened: (§3)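 Anoikis induced by plating cells on poly-HEMA-coated culture plates. Apoptosis quantified with a cell death detection ELISA. Parental lines were cultured in RPMI with 10% FBS. Claudin-1-overexpressing SW480 and claudin-1-knockdown SW620 derivatives were used.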
# SW620 cells [5] = experiment: Anoikis-induced apoptosis assay; assay type: cell-based
# HCT116 cells [6] = experiment: Anoikis-induced apoptosis assay; assay type: cell-based, human; settings: claudin-1 deficient HCT116
# SW620^1C cells = experiment: Anoikis-induced apoptosis assay; assay type: cell-based, human; settings: claudin-1 knockdown SW620^1C
# Procedure, shortened: as §3
# SW620 cells [7] = experiment: Transwell matrigel invasion assay; assay type: cell-based, human; settings: I-6; claudin-1 overexpressed SW620
# SW480^cld1 cells [8] = experiment: Transwell matrigel invasion assay; assay type: cell-based, human; settings: I-6; claudin-1 overexpressed SW480^cld1
# HCT116 cells [9] = experiment: Transwell matrigel invasion assay; assay type: cell-based, human; settings: I-6; claudin-1 deficient HCT116
# [10] = tested on: SW480^cld1 xenograft tumor; experiment: Subcutaneous xenograft tumor study; assay type: in vivo, athymic nude mice
# Procedure, shortened: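 Cells implanted subcutaneously in athymic nude mice, n = 5 per group, vehicle controls. For SW480cld1 with I-6, once-weekly dosing started 10 days after implantation, once tumors were palpable, for two weeks. Caliper volume over time, formula […]. Ki67 and cleaved PARP by IHC. Behavior and body weight monitored.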
# [11] = tested on: colon tumoroids from APC^min/+ / claudin-1 mice; experiment: Tumoroid culture apoptosis; assay type: cell-based
# Procedure, shortened: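 Colon tumors from APCmin/+/claudin-1 mice washed in ice-cold PBS and digested with collagenase-containing buffer. Single cells pelleted at 200 x g for 3 min, embedded in Matrigel and plated as tumoroids. Tumoroids exposed to test compound alone or with 5 μM 5-FU, then scored for apoptosis.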
# [12] = Plasma pharmacokinetics in mice; assay type: in vivo
# Procedure, shortened: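 I-6 given as a single 1 mg/kg intravenous dose to C57BL6 mice (n=5), with serial blood sampling. PDS-0330 given at 5 mg/kg by oral gavage or IP, with ~100 μl blood drawn from the maxillary vein at 5, 15, 30 min and 1, 2, 4, 6, 8, 24 h. Plasma levels in ng/ml; non-compartmental parameters.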
# [13] = Tissue bio-distribution in mice; assay type: in vivo; settings: both, mouse, liver, po, 5 mg/kg
# [14] = Metabolic stability, phase I; assay type: in vitro ADME, human; settings: HLM, phase I metabolism, 60 min
# Procedure, shortened: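 Phase I stability in human liver microsomes (20 mg/ml stock), 100 mM potassium phosphate pH 7.4, 10 mM MgCl2, 2 mM NADPH. Mix pre-incubated 10 min at 37 °C. Output is percent parent remaining per time point. Elimination rate constant taken from first-order plot of ln area ratio versus time.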
# [15] = biological target: T1, claudin-1/Src association (Homo sapiens, UniProt O95832); experiment: Proximity ligation assay; assay type: cell-based
# T1 sequence (O95832 1-211): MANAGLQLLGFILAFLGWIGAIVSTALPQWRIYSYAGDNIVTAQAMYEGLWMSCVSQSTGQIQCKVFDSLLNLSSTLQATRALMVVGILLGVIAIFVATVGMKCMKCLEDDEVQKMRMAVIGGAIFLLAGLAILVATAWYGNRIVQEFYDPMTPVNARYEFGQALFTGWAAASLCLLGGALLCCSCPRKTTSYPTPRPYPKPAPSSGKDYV
# [16] = tested on: pSrc, pAkt, Bcl2, Bcl-xL, survivin, cleaved PARP in SW620 and SW480^cld1 cells; experiment: Immunoblotting of signaling and apoptosis markers; assay type: cell-based, human; settings: I-6, SW480^cld1 cells
# Procedure, shortened: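 Treated cells (vehicle or 12.5 and 25 μM) lysed. 10–30 μg protein per lane resolved by SDS-PAGE and immunoblotted, with enhanced chemiluminescence detection on film. Antibodies included p-Src (Tyr416), pAkt and total Akt, with GAPDH or β-actin as loading reference.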
# [17] = I-6 1mg/kg intravenous, mice, plasma, 1 mg/kg
# [18] = both, C57BL6, mouse, plasma, iv, 1 mg/kg
compound,measurement,setting,value
"COc1cc2ccccc2cc1C(=O)NC(=S)Nc1ccc(-c2nc3ccccc3[nH]2)cc1 [I-6, N-((4-(1H-benzo[d]imidazol-2-yl)phenyl)carbamothioyl)-3-methoxy-2-naphthamide]",cell viability,"SW480^cld1 cells [1]; 25 & 50μM, P<0.001",significantly decreases cell viability
same,EC50,"SW480^cld1 cells [1]; Homo sapiens, 72 h, read-out: EC50, cell viability",28.4 µM
same,effect with 5-FU on cell growth,SW480^cld1 cells [1]; I-6 0.625μM-20μM with 5-FU 5μM,synergistic effect
same,cell viability,"SW620 cells [2]; 25 & 50μM, P<0.001",significantly decreases cell viability
same,EC50,"SW620 cells [2]; Homo sapiens, SW-620, 72 h, read-out: EC50, cell viability",24.8 µM
same,cell viability,HCT116 cells [3],no significant impact
same,cell viability,SW480^cld2 cells,no significant impact
same,impact on SW480 cells,SW480 cells,no significant impact
same,resistance to anoikis,SW480^cld1 cells [4]; claudin-1 overexpressed SW480^cld1,dramatically inhibits anoikis resistance; also recorded: inhibition of resistance to anoikis
same,effect with 5-FU on anoikis resistance,SW480^cld1 cells [4]; co-treatment with 5-FU,synergistic effect
same,resistance to anoikis,SW620 cells [5]; claudin-1 overexpressed SW620,inhibition of resistance to anoikis
same,effect with 5-FU on anoikis resistance,SW620 cells [5]; co-treatment with 5-FU,synergistic effect
same,resistance to anoikis,HCT116 cells [6],no effect
same,resistance to anoikis,SW620^1C cells,no effect
same,invasion,SW620 cells [7],suppresses invasion
same,invasion,SW480^cld1 cells [8],suppresses invasion
same,invasion,HCT116 cells [9],no effect
same,Ki67 expression in tumors (IHC),[10]; I-6 10 mg/kg,significantly inhibited
same,cleaved PARP in tumors (IHC),[10]; I-6 10 mg/kg,significantly increased
same,tumor volume and weight at necropsy,"[10]; I-6 10 mg/kg once/week, vs vehicle",significantly reduced
same,effect with 5-FU on development of xenograft tumor,"[10]; co-treatment with 5-FU, nude mice",synergistic effect
same,mouse behavior or weight,[10]; during I-6 / 5-FU xenograft studies,no obvious changes
same,effect with 5-FU on induction of apoptosis in tumoroids,[11]; I-6 25μM with 5-FU 5μM,synergistic effect
same,rate of apoptosis in tumoroids,"[11]; I-6 25μM, 48 hours",significantly increased
same,time up to which detectable in plasma,"[12]; I-6 1mg/kg intravenous, mice",up to 24 h
same,AUC0- ∞,[12]; [17],1207.1 ± 35.6 ng·h/mL
same,C0,[12]; [17],798.3 ± 277.2 ng/mL
same,time of plasma peak concentration,"[12]; I-6 oral 5mg/kg, mice",2 h
same,AUC(0-t),[12]; [18],1140 ± 59.6 ng·h/mL
same,MRT,[12]; [18],5.6 ± 1.2 h
same,half-life,[12]; [18],7 ± 1.6 h
same,AUC(0-inf),"[12]; both, C57BL6, mouse, plasma, iv, 1 mg/kg, AUC0- ∞, I-6 1mg/kg intravenous, mice",1140 ng·h/mL
same,C0,"[12]; both, C57BL6, mouse, plasma, iv, 1 mg/kg, C0, I-6 1mg/kg intravenous, mice",798 ng/mL
same,Vd,"[12]; both, C57BL6, mouse, plasma, iv, 1 mg/kg, Vd, I-6 1mg/kg intravenous, mice",8.4 ± 2.1 L/kg
same,Vd,"[12]; both, C57BL6, mouse, plasma, iv, 1 mg/kg, Vss, I-6 1mg/kg intravenous, mice",4.7 ± 1.1 L/kg
same,Cmax,"[12]; both, mouse, plasma, po, 5 mg/kg",2.8 ng/mL
same,concentration at 24 h,[13],65 ng/g
same,drug remaining after 60 min,[14],49%
same,association of claudin-1 with Src,[15],significantly interferes
same,Src phosphorylation,[16],significantly interferes
